In ChEMBL document CHEMBL1152810, “Microwave synthesis and evaluation of phenacylhomoserine lactones as anticancer compounds that minimally activate quorum sensing pathways in Pseudomonas aeruginosa” (J Med Chem, 2009):

Experiments:
Pseudomonas aeruginosa [1] = experiment: Toxicity assessed as activation of quorum sensing signalling in Pseudomonas aeruginosa MW1 carrying (lasI-,rhlI-) pUM15 containing rsa::gfp fusion gene at 33 uM by LasR-dependent green fluorescence protein reporter assay; type: organism-based; conditions: in vivo
NCI-H630 [2] = experiment: Cytotoxicity against human NCI-H630 cells after 5 days by SRB assay; type: functional, cell-based; conditions: NCI-H630, 120 h
Outline: (§1)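 Cells grown in phenol-red-free RPMI-1640 with 10% dialyzed FBS and no antibiotics, at 37 °C and 5% CO₂. H630-1 was kept in 1 µM 5-FU until 1 week before use. Compounds were dried from EtOH (10× final) into wells, in duplicate or quadruplicate. Seeding per well: H630 2×10³, H630-1 4×10³, PC3 2×10³. After 5 days, cells were TCA-fixed, stained with 0.4% SRB, dye dissolved in Tris, OD570 read.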

NCI-H630 [3] = experiment: Cytotoxicity against 5FU-resistant human NCI-H630 cells after 5 days by SRB assay; type: functional, cell-based; conditions: NCI-H630, 120 h; outline: as §1
PC-3 = experiment: Cytotoxicity against human PC3 cells after 5 days by SRB assay; type: functional, cell-based; conditions: PC-3, 120 h; outline: as §1
Pseudomonas aeruginosa [4] = experiment: Toxicity assessed as activation of quorum sensing signalling in Pseudomonas aeruginosa MW1 carrying (lasI-,rhlI-) pUM15 containing rsa::gfp fusion gene at 0.3 uM by LasR-dependent green fluorescence protein reporter assay; type: organism-based; conditions: in vivo

Row | Compound | Activity (Pseudomonas aeruginosa [1]) | IC50 (NCI-H630 [2]) | IC50 (NCI-H630 [3]) | IC50 (PC-3) | Activity (Pseudomonas aeruginosa [4])
1 | O=C(CCCCCCCCCc1ccccc1)CC(=O)N[C@H]1CCOC1=O | Non-toxic | 16 µM | 13 µM | 4 µM | 
2 | O=C(CCCCCCCc1ccccc1)CC(=O)N[C@H]1CCOC1=O |  | 42 µM | 10 µM | 2 µM | 
3 | O=C(CCCCCCCCCCCc1ccccc1)CC(=O)N[C@H]1CCOC1=O | Non-toxic | 33 µM | 27 µM | 4 µM | 
4 | O=C(CCCCCc1ccccc1)CC(=O)N[C@H]1CCOC1=O |  | 44 µM | 24 µM | 9 µM | 
5 | O=C(CCCCCCc1ccccc1)CC(=O)N[C@H]1CCOC1=O |  | 65 µM | 27 µM | 9 µM | 
6 | O=C(CCCCCCCCCCc1ccccc1)N[C@H]1CCOC1=O |  | 70 µM | 66 µM | 66 µM | 
7 | O=C(CCCc1ccccc1)N[C@H]1CCOC1=O |  | > 100 µM | > 100 µM | > 100 µM | 
8 | O=C(CCCCCCCc1ccccc1)N[C@H]1CCOC1=O |  | > 100 µM | > 100 µM | 85 µM | 
9 | O=C(CCCCCCCCc1ccccc1)N[C@H]1CCOC1=O |  | > 100 µM | > 100 µM | 67 µM | 
10 | O=C(CCCCCCCCCCc1ccccc1)CC(=O)N[C@H]1CCOC1=O | Non-toxic | 23 µM | 14 µM | 2 µM | 
11 | O=C(CCCCc1ccccc1)CC(=O)N[C@H]1CCOC1=O |  | > 100 µM | 80 µM | 83 µM | 
12 | O=C(CC(=O)c1ccccc1)N[C@H]1CCOC1=O |  | > 100 µM | > 100 µM | > 100 µM | 
13 | O=C(Cc1ccccc1)N[C@H]1CCOC1=O |  | > 100 µM | > 100 µM | > 100 µM | 
14 | O=C(CC(=O)N[C@H]1CCOC1=O)Cc1ccccc1 |  | > 100 µM | > 100 µM | > 100 µM | 
15 | O=C(CCCCCc1ccccc1)N[C@H]1CCOC1=O |  | > 100 µM | > 100 µM | > 100 µM | 
16 | O=C(CCCc1ccccc1)CC(=O)N[C@H]1CCOC1=O |  | > 100 µM | > 100 µM | > 100 µM | 
17 | O=C(CCCCCCc1ccccc1)N[C@H]1CCOC1=O |  | > 100 µM | > 100 µM | > 100 µM | 
18 | O=C(CCCCCCCCCc1ccccc1)CC(=O)N[C@@H]1CCOC1=O |  | > 100 µM | > 100 µM | > 100 µM | 
19 | O=C(CCc1ccccc1)N[C@H]1CCOC1=O |  | > 100 µM | > 100 µM | > 100 µM | 
20 | O=C(CCCCCCCCc1ccccc1)CC(=O)N[C@H]1CCOC1=O |  | 11 µM | 10 µM | 4 µM | 
21 | O=C(CCCCCCCCCCCc1ccccc1)N[C@H]1CCOC1=O |  | > 100 µM | > 100 µM | > 100 µM | 
22 | O=C(CCCCCCCCCc1ccccc1)N[C@H]1CCOC1=O |  | > 100 µM | > 100 µM | 75 µM | 
23 | O=C(CCCCc1ccccc1)N[C@H]1CCOC1=O |  | > 100 µM | > 100 µM | > 100 µM | 
24 | O=C(CCc1ccccc1)CC(=O)N[C@H]1CCOC1=O |  | > 100 µM | > 100 µM | > 100 µM | 
25 | CCCCCCCCCC(=O)CC(=O)N[C@H]1CCOC1=O |  | 34 µM | 12 µM | 5 µM | Toxic
